Results from ChEMBL document CHEMBL2177092, “Phosphoramidate ProTides of the anticancer agent FUDR successfully deliver the preformed bioactive monophosphate in cells and confer advantage over the parent nucleoside” (J Med Chem, 2011).

System: not listed separately
Experiment: Stability of the compound in potassium phosphate buffer at pH 7.4 assessed as E.coli thymidine phosphorylase-mediated release of 5-FU after 5 mins by [19F] NMR spectroscopy
Type: ADME
Details: pH 7.4, 5 min
In short: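 Compound (6.0 mg) in methanol-d4 plus 300 mM potassium phosphate buffer pH 7.4. […] 19F NMR recorded at 5 min, 14 h and 72 h at 25 °C, with 5-FU identified by its signal near δF 169.50 ppm.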

Structure (SMILES)	Stability
O=c1[nH]cc(F)c(=O)[nH]1 [FLUOROURACIL]	Unstable

System: CCRF-CEM
Experiment: Ratio of IC50 for human CEM cells expressing human ENT1 transporter in presence of dipyridamole to IC50 for human CEM cells expressing human ENT1 transporter
Type: functional
Details: not given
In short: (§1)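 Human T-lymphocyte CEM cells with (CEM/hEnt-1) or lacking (CEM/hEnt-0) the hENT1 transporter were seeded at 60 000 cells/well with graded compound concentrations. Transporter-inhibition runs added dipyridamole (10 μM) or NBMPR (10 μM) to CEM/hEnt-1 cells. […] Ratios are formed against untreated CEM/hEnt-1 IC50. Mean of 2–4 experiments.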

Structure (SMILES)	Ratio IC50
CCOC(=O)C(C)(C)NP(=O)(OC[C@H]1O[C@@H](n2cc(F)c(=O)[nH]c2=O)C[C@@H]1O)Oc1ccccc1 (mixture of isomers)	2

System: not listed separately
Experiment: Cytostatic activity against mouse L1210/0 cells after 48 hrs by cell counting
Type: functional, cell-based
Details: L1210/0, 48 h
In short: (§2)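 Suspension leukemia cells in DMEM with 10% FBS, 10 mM Hepes and 1 mM sodium pyruvate at 37 °C under 5% CO2. Seeded at 60 000 cells/well with graded compound levels. Grown 48 h (L1210) or 72 h (CEM), then counted by Coulter counter. Mean ± SD of two to four independent experiments.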

Structure (SMILES)	IC50
CCOC(=O)C(C)(C)NP(=O)(OC[C@H]1O[C@@H](n2cc(F)c(=O)[nH]c2=O)C[C@@H]1O)Oc1ccccc1 (mixture of isomers)	30 nM

System: HeLa
Experiment: Cytostatic activity against thymidine-kinase deficient human HeLa cells […]
Type: functional, cell-based
Details: not given

Structure (SMILES)	IC50
CCOC(=O)C(C)(C)NP(=O)(OC[C@H]1O[C@@H](n2cc(F)c(=O)[nH]c2=O)C[C@@H]1O)Oc1ccccc1 (mixture of isomers)	17000 nM
O=c1[nH]cc(F)c(=O)[nH]1 [FLUOROURACIL]	230 nM

System: L1210
Experiment: Cytostatic activity against thymidine-kinase deficient mouse L1210 cells after 48 hrs by cell counting
Type: functional, cell-based
Details: L1210, 48 h
In short: as §2

Structure (SMILES)	IC50
CCOC(=O)C(C)(C)NP(=O)(OC[C@H]1O[C@@H](n2cc(F)c(=O)[nH]c2=O)C[C@@H]1O)Oc1ccccc1 (mixture of isomers)	4600 nM
O=c1[nH]cc(F)c(=O)[nH]1 [FLUOROURACIL]	320 nM

System: CCRF-CEM
Experiment: Ratio of IC50 for human CEM cells expressing human ENT1 transporter in presence of NBMPR to IC50 for human CEM cells expressing human ENT1 transporter
Type: functional
Details: not given
In short: as §1

Structure (SMILES)	Ratio IC50
CCOC(=O)C(C)(C)NP(=O)(OC[C@H]1O[C@@H](n2cc(F)c(=O)[nH]c2=O)C[C@@H]1O)Oc1ccccc1 (mixture of isomers)	2

System: L1210
Experiment: Ratio of IC50 for Mycoplasma hyorhinis-infected mouse L1210 cells to IC50 for mouse L1210/0 cells after 48 hrs by cell counting
Type: functional
Details: not given
In short: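 Murine L1210/0 cells were compared with L1210/TK cells, selected for resistance to 5-bromo-2'-dUrd, and with L1210.Hyor cells, chronically infected with Mycoplasma hyorhinis. Cells were grown in DMEM with 10% FBS, 10 mM Hepes and 1 mM pyruvate at 37 °C and 5% CO2, then seeded at 60 000 cells/well with compound. They were Coulter-counted after 48 h. […] Mean of 2–4 experiments.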

Structure (SMILES)	Ratio IC50
CCOC(=O)C(C)(C)NP(=O)(OC[C@H]1O[C@@H](n2cc(F)c(=O)[nH]c2=O)C[C@@H]1O)Oc1ccccc1 (mixture of isomers)	8.7

System: CCRF-CEM
Experiment: Cytostatic activity against ENT1 transporter-deficient human CEM cells after 72 hrs by cell counting
Type: functional, cell-based
Details: not given
In short: (§3)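 Suspension leukemia cells in DMEM with 10% FBS, 10 mM Hepes and 1 mM sodium pyruvate at 37 °C under 5% CO2. Seeded at 60 000 cells/well with graded compound levels. Grown 48 h (L1210) or 72 h (CEM), then counted by Coulter counter. […] Mean ± SD of two to four independent experiments.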

Structure (SMILES)	IC50
CCOC(=O)C(C)(C)NP(=O)(OC[C@H]1O[C@@H](n2cc(F)c(=O)[nH]c2=O)C[C@@H]1O)Oc1ccccc1 (mixture of isomers)	5800 nM

System: CCRF-CEM
Experiment: Cytostatic activity against human CEM cells expressing human ENT1 transporter after 72 hrs by cell counting
Type: functional, cell-based
Details: not given
In short: as §3

Structure (SMILES)	IC50
CCOC(=O)C(C)(C)NP(=O)(OC[C@H]1O[C@@H](n2cc(F)c(=O)[nH]c2=O)C[C@@H]1O)Oc1ccccc1 (mixture of isomers)	370 nM

System: CCRF-CEM
Experiment: Cytostatic activity against human CEM cells expressing human ENT1 transporter after 72 hrs by cell counting in presence of NBMPR
Type: functional, cell-based
Details: not given
In short: (§4)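 CEM/hEnt-1 cells with 10 μM dipyridamole or 10 μM NBMPR added alongside graded compound levels, in DMEM with 10% FBS, 10 mM Hepes and 1 mM sodium pyruvate at 37 °C under 5% CO2. Seeded at 60 000 cells/well, counted by Coulter counter after 3 days.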

Structure (SMILES)	IC50
CCOC(=O)C(C)(C)NP(=O)(OC[C@H]1O[C@@H](n2cc(F)c(=O)[nH]c2=O)C[C@@H]1O)Oc1ccccc1 (mixture of isomers)	2560 nM

System: CCRF-CEM
Experiment: Cytostatic activity against thymidine-kinase deficient human CEM cells after 72 hrs by cell counting
Type: functional, cell-based
Details: not given
In short: as §2

Structure (SMILES)	IC50
CCOC(=O)C(C)(C)NP(=O)(OC[C@H]1O[C@@H](n2cc(F)c(=O)[nH]c2=O)C[C@@H]1O)Oc1ccccc1 (mixture of isomers)	22000 nM
O=c1[nH]cc(F)c(=O)[nH]1 [FLUOROURACIL]	12000 nM

System: HeLa
Experiment: Cytostatic activity against human HeLa cells […] by cell counting
Type: functional, cell-based
Details: not given

Structure (SMILES)	IC50
CCOC(=O)C(C)(C)NP(=O)(OC[C@H]1O[C@@H](n2cc(F)c(=O)[nH]c2=O)C[C@@H]1O)Oc1ccccc1 (mixture of isomers)	590 nM

System: L1210
Experiment: Cytostatic activity against Mycoplasma hyorhinis-infected mouse L1210 cells after 48 hrs by cell counting
Type: functional, cell-based
Details: L1210, 48 h
In short: as §2

Structure (SMILES)	IC50
CCOC(=O)C(C)(C)NP(=O)(OC[C@H]1O[C@@H](n2cc(F)c(=O)[nH]c2=O)C[C@@H]1O)Oc1ccccc1 (mixture of isomers)	260 nM

System: CCRF-CEM
Experiment: Ratio of IC50 for ENT1 transporter-deficient human CEM cells to IC50 for human CEM cells expressing human ENT1 transporter after 72 hrs by cell counting
Type: functional
Details: not given
In short: as §1

Structure (SMILES)	Ratio IC50
CCOC(=O)C(C)(C)NP(=O)(OC[C@H]1O[C@@H](n2cc(F)c(=O)[nH]c2=O)C[C@@H]1O)Oc1ccccc1 (mixture of isomers)	7

System: CCRF-CEM
Experiment: Cytostatic activity against human CEM cells expressing human ENT1 transporter after 72 hrs by cell counting in presence of dipyridamole
Type: functional, cell-based
Details: not given
In short: as §4

Structure (SMILES)	IC50
CCOC(=O)C(C)(C)NP(=O)(OC[C@H]1O[C@@H](n2cc(F)c(=O)[nH]c2=O)C[C@@H]1O)Oc1ccccc1 (mixture of isomers)	2350 nM

System: CCRF-CEM
Experiment: Cytostatic activity against human CEM/0 cells after 72 hrs by cell counting
Type: functional, cell-based
Details: not given
In short: as §3

Structure (SMILES)	IC50
CCOC(=O)C(C)(C)NP(=O)(OC[C@H]1O[C@@H](n2cc(F)c(=O)[nH]c2=O)C[C@@H]1O)Oc1ccccc1 (mixture of isomers)	650 nM
